Results published in ChEMBL document CHEMBL4354861, “Re-Evaluating the Mechanism of Action of α,β-Unsaturated Carbonyl DUB Inhibitors b-AP15 and VLX1570: A Paradigmatic Example of Unspecific Protein Cross-linking with Michael Acceptor Motif-Containing Drugs” (J Med Chem, 2020).
Active and inactive are the calls of the source.

Tests used:
HeLa [1] = experiment: Inhibition of deubiquitinase in human HeLa cell extracts assessed as increase in high molecular weight protein complexes at 10 uM incubated for 2 hrs in presence of DTT by SDS-PAGE and Coomassie Blue staining based method; format: cell-free
Ataxin-3 (Homo sapiens) = Ataxin-3 (Homo sapiens) (UniProt P54252); experiment: Inhibition of human recombinant Ataxin-3 assessed as reduction in cleavage of luminescent substrate Ub-AML at 100 uM
Chain of Ataxin-3 (Homo sapiens) (P54252 whole entry): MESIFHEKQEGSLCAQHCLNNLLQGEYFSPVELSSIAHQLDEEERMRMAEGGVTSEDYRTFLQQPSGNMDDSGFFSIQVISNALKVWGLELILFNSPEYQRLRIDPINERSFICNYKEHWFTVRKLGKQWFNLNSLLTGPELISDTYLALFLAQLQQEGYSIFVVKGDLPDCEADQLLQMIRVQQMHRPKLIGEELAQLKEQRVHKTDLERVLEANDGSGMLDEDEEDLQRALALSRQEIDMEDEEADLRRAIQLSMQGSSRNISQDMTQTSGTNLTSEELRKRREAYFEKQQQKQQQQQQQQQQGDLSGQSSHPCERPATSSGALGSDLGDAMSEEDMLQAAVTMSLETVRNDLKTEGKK
In short: (§1)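 Purified recombinant DUBs assayed with Ub-AML as luminescent substrate, using the Glo reagent protocol and read on a microplate luminometer.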

[2] = molecular target: Ubiquitin carboxyl-terminal hydrolase 7 (Homo sapiens) (UniProt Q93009); experiment: Inhibition of N-terminal His6-tagged full length recombinant human USP7 assessed as reduction in cleavage of luminescent substrate Ub-AML at 100 uM; in short: as §1
Chain of Ubiquitin carboxyl-terminal hydrolase 7 (Homo sapiens) (Q93009 whole entry, looked up): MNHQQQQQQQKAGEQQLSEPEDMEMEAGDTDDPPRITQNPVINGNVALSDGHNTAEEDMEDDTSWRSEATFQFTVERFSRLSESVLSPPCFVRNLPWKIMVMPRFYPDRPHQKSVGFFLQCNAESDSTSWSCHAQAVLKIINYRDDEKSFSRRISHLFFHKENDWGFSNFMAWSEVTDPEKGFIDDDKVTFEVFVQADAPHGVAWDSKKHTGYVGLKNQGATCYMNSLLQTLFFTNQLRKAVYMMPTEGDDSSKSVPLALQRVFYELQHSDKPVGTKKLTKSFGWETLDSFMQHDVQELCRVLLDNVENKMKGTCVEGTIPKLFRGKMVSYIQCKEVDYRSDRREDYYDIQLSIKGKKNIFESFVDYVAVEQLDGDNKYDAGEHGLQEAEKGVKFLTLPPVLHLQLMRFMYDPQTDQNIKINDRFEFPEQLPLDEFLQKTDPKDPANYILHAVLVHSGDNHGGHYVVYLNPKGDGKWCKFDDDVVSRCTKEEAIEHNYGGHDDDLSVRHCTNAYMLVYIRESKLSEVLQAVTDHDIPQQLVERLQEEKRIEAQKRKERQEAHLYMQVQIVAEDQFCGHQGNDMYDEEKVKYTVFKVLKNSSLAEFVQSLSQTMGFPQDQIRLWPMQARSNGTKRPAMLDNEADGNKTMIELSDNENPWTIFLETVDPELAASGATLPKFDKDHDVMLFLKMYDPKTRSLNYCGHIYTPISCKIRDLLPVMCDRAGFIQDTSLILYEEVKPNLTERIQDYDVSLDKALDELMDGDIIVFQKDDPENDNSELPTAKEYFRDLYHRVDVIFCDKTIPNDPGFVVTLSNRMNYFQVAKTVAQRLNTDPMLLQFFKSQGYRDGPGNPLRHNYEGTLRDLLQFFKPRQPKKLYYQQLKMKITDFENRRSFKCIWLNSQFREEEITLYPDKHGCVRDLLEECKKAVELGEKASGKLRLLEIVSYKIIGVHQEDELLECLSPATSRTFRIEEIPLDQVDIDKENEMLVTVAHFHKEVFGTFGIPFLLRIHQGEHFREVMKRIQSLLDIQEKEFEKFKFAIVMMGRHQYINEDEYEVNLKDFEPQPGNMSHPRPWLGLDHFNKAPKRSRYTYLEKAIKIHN

HeLa [3] = experiment: Inhibition of deubiquitinase in human HeLa cell extracts assessed as induction of accumulation of high molecular weight ubiquitylated proteins at 10 uM incubated for 2 hrs by immunoblot analysis; format: cell-free
KMS-11 = experiment: Cytotoxicity in human KMS11 cells assessed as reduction in cell viability at 1 to 10 uM incubated for 16 hrs in presence of GSH by Alamar blue assay; format: functional, cell-based
In short: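 KMS11 seeded at 80,000/well, treated with 1 or 10 µM compound with or without 1 mM GSH for 16 h, 6 biological replicates. Alamar blue fluorescence read at 560/590 nm, normalised to DMSO control.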

[4] = molecular target: T1, Ubiquitin carboxyl-terminal hydrolase isozyme L5 (Homo sapiens) (UniProt Q9Y5K5); experiment: Inhibition of UCH-37 in human HeLa crude cell extracts assessed as induction of formation of high molecular weight complexes with […] at 10 uM incubated for 2 hrs in presence of dithiothreitol by immunoblot analysis; format: cell-free
T1 sequence (whole entry): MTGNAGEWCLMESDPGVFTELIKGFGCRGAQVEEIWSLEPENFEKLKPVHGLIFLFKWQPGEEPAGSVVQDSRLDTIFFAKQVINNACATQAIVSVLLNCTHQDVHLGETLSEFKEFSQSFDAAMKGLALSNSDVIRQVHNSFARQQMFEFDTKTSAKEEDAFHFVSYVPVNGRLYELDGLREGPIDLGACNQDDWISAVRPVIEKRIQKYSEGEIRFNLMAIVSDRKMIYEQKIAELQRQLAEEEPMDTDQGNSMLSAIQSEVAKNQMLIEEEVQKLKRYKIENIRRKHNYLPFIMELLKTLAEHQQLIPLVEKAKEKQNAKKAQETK

[5] = molecular target: Ubiquitin carboxyl-terminal hydrolase 14 (Homo sapiens) (UniProt P54578); experiment: Inhibition of USP14 in intact human HeLa cells assessed as induction of formation of high molecular weight complexes with USP14 at 10 uM in presence of dithiothreitol incubated for 2 hrs by immunoblot analysis; format: cell-based
Chain of Ubiquitin carboxyl-terminal hydrolase 14 (Homo sapiens) (P54578 whole entry): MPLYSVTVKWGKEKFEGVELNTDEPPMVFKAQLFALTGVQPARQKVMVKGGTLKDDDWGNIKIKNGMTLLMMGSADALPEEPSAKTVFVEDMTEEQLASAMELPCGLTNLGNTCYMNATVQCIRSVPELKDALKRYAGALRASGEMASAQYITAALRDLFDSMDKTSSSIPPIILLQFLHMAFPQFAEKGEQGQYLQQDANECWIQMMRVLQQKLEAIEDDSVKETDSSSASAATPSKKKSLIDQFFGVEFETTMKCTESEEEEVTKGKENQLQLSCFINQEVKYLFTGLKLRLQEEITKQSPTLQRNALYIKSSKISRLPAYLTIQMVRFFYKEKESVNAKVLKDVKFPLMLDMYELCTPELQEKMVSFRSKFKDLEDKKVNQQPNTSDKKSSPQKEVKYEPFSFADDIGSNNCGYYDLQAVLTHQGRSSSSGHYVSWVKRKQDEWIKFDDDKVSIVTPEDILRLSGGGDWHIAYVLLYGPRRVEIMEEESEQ
In short: (§2)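 Intact HeLa cells (DMEM, 10% FBS, about 80% confluent) treated 2 h with vehicle or 10 μM compound, with or without 10 mM DTT or 10 mM GSH. Cells washed in cold PBS and lysed in RIPA with protease and phosphatase inhibitors. High-MW species detected by SDS-PAGE immunoblot; shorter exposures served as loading control.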

[6] = molecular target: Ubiquitin carboxyl-terminal hydrolase 14 (Homo sapiens) (UniProt P54578); experiment: Inhibition of USP14 in human HeLa crude cell extracts assessed as induction of formation of high molecular weight complexes with USP14 at 10 uM incubated for 2 hrs in presence of dithiothreitol by immunoblot analysis; format: cell-free
[7] = molecular target: Ubiquitin thioesterase OTUB1 (Homo sapiens) (UniProt Q96FW1); experiment: Inhibition of recombinant human His6-Otubain-1 assessed as reduction in cleavage of luminescent substrate Ub-AML at 100 uM; in short: as §1
Chain of Ubiquitin thioesterase OTUB1 (Homo sapiens) (Q96FW1 whole entry): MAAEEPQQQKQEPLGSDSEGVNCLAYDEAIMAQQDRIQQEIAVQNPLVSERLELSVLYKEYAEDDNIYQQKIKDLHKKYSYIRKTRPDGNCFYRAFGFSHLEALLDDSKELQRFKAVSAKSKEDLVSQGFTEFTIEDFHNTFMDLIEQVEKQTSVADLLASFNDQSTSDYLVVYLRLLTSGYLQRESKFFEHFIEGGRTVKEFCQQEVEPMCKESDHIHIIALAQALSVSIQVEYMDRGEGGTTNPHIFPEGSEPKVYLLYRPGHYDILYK

HeLa [8] = experiment: Inhibition of deubiquitinase in human HeLa cell extracts assessed as increase in high molecular weight protein complexes at 10 uM incubated for 2 hrs by SDS-PAGE and Coomassie Blue staining based method; format: cell-free
[9] = molecular target: Ubiquitin carboxyl-terminal hydrolase 8 (Homo sapiens) (UniProt P40818); experiment: Inhibition of N-terminal His6-tagged full length recombinant human USP8 assessed as reduction in cleavage of luminescent substrate Ub-AML at 100 uM; in short: as §1
Chain of Ubiquitin carboxyl-terminal hydrolase 8 (Homo sapiens) (P40818 whole entry): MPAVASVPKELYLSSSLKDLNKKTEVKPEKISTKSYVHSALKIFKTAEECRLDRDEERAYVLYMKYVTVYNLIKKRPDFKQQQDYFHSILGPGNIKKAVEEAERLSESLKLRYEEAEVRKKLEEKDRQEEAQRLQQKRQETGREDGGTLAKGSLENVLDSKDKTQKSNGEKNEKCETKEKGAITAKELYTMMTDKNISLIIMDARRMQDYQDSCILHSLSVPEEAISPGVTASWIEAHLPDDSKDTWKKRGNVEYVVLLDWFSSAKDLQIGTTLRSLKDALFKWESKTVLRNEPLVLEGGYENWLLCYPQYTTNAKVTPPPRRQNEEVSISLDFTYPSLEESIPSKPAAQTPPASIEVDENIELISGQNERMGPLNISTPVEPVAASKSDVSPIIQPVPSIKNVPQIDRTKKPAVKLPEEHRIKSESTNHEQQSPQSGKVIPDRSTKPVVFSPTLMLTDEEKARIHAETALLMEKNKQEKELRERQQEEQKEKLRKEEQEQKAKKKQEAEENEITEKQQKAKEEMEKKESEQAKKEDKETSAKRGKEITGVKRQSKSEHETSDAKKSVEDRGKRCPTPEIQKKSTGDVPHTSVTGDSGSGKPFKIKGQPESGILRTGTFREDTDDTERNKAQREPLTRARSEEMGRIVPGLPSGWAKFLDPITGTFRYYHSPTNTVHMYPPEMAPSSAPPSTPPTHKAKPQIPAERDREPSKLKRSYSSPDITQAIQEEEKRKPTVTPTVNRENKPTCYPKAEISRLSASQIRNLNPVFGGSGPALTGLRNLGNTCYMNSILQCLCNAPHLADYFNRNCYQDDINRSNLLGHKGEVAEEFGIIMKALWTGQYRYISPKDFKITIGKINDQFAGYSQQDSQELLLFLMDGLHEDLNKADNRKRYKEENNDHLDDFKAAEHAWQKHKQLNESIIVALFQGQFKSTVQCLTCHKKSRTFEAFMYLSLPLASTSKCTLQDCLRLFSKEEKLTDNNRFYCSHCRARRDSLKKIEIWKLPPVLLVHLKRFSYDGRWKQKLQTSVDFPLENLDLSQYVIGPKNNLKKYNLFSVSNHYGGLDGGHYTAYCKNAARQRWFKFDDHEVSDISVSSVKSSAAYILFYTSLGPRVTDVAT

HUVEC = experiment: Cytotoxicity in human HUVEC cells assessed as reduction in cell viability incubated for 72 hrs Cell-titer Glo reagent based assay
In short: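 Endothelial HUVECs (EGM-2, 10% FBS) exposed to compound for 72 h, n=6. Viability read as CellTiter Glo luminescence and IC50 derived.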

[10] = molecular target: T1, Ubiquitin carboxyl-terminal hydrolase isozyme L5 (Homo sapiens); experiment: Inhibition of UCH-37 in intact human HeLa cells assessed as induction of formation of high molecular weight complexes with USP14 at 10 uM incubated for 2 hrs in presence of dithiothreitol by immunoblot analysis; format: cell-based; in short: as §2
[11] = molecular target: Ubiquitin carboxyl-terminal hydrolase 14 (Homo sapiens) (UniProt P54578); experiment: Inhibition of USP14 in intact human HeLa cells assessed as induction of formation of high molecular weight complexes with USP14 at 10 uM incubated for 2 hrs by immunoblot analysis; format: cell-based; in short: as §2
HeLa [12] = experiment: Inhibition of deubiquitinase in human HeLa cell extracts assessed as decrease in global DUB activity at 50 uM using luminescent substrate Ub-AML; format: cell-free
In short: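 HeLa crude extracts used as the DUB source, prepared as for the ABP assays. Global DUB activity read by luminescence with Ub-AML substrate, using the Glo reagent protocol.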

Anamorsin (Homo sapiens) [13] = molecular target: Anamorsin (Homo sapiens) (UniProt Q6FI81); experiment: Inhibition of CIAPIN1 in human KMS11 cells assessed as […] depletion of stable CIAPIN1 levels at 1 to 10 uM incubated for 6 hrs by immunoblot analysis; format: cell-based
Chain of Anamorsin (Homo sapiens) (Q6FI81 whole entry): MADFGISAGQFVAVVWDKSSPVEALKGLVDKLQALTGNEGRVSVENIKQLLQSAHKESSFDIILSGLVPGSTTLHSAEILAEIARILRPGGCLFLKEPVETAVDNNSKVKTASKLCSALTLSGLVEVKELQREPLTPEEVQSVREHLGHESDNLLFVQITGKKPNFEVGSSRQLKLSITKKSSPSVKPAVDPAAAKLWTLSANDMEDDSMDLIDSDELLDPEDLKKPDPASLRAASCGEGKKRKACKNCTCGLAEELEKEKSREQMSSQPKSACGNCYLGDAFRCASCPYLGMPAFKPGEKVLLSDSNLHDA

Anamorsin (Homo sapiens) [14] = molecular target: Anamorsin (Homo sapiens) (UniProt Q6FI81); experiment: Inhibition of CIAPIN1 in human KMS11 cells assessed as induction of high molecular weight complex formation at 1 to 10 uM incubated for 6 hrs by immunoblot analysis; format: cell-based
SiHa = experiment: Cytotoxicity in human SiHa cells assessed as reduction in cell viability incubated for 72 hrs Cell-titer Glo reagent based assay; format: functional
In short: (§3)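 Tumor lines grown at 37 °C, 5% CO2 with 10% FBS (DMEM for HeLa and SiHa; RPMI for HCT116) and exposed to compound for 72 h. Viability read by CellTiter Glo luminescence; IC50 derived from n=6.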

[15] = molecular target: T1, Ubiquitin carboxyl-terminal hydrolase isozyme L5 (Homo sapiens); experiment: Inhibition of UCH-37 in human HeLa crude cell extracts assessed as induction of formation of high molecular weight complexes with […] at 10 uM incubated for 2 hrs in presence of glutathione by immunoblot analysis; format: cell-free
[16] = molecular target: Ubiquitin carboxyl-terminal hydrolase 14 (Homo sapiens) (UniProt P54578); experiment: Inhibition of USP14 in human HeLa crude cell extracts assessed as induction of formation of high molecular weight complexes with USP14 at 10 uM incubated for 2 hrs by immunoblot analysis; format: cell-free
HeLa [17] = experiment: Inhibition of deubiquitinase in human HeLa cell extracts assessed as inhibition of HA-Ub-C2Br probe labeling at 1 to 100 uM incubated for 30 mins by immunoblot analysis; format: cell-free
Homo sapiens = organism: Homo sapiens; experiment: Inhibition of purified 19S proteasome (unknown origin) assessed as reduction in cleavage of luminescent substrate Ub-AML at 100 uM
[18] = molecular target: Ubiquitin carboxyl-terminal hydrolase BAP1 (Homo sapiens) (UniProt Q92560); experiment: Inhibition of His6-tagged recombinant human BAP1 assessed as reduction in cleavage of luminescent substrate Ub-AML at 100 uM; in short: as §1
Chain of Ubiquitin carboxyl-terminal hydrolase BAP1 (Homo sapiens) (Q92560 whole entry): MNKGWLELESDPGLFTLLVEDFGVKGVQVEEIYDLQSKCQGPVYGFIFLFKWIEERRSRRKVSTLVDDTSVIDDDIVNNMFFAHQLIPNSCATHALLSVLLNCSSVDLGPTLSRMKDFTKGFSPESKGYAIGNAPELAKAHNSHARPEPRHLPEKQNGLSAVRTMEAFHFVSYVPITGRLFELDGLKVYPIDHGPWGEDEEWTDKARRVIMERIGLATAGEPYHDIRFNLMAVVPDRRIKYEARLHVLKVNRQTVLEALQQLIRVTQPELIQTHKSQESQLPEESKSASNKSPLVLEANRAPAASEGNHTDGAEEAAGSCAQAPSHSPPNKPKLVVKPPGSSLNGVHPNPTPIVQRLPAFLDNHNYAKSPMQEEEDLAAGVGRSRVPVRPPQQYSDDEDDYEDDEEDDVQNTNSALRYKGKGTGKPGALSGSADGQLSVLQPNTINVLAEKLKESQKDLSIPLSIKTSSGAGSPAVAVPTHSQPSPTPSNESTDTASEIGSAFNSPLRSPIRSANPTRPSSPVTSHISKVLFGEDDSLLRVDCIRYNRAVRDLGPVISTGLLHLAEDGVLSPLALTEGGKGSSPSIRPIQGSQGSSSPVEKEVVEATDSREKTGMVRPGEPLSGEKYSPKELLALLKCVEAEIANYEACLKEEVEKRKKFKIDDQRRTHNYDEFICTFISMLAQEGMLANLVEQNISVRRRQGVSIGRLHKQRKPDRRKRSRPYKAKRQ

HeLa [19] = experiment: Cytotoxicity in human HeLa cells assessed as reduction in cell viability incubated for 72 hrs Cell-titer Glo reagent based assay; format: functional; in short: as §3

C=CC(=O)N1C/C(=C\c2ccc([N+](=O)[O-])cc2)C(=O)/C(=C/c2ccc([N+](=O)[O-])cc2)C1
inactive: inhibition (HeLa [1]) | Activity (KMS-11) | inhibition [4] | inhibition [5] | inhibition [6] | inhibition [10] | inhibition [15]
active: inhibition (Ataxin-3 (Homo sapiens)) | inhibition [2] | inhibition (HeLa [3]) | inhibition [7] | inhibition (HeLa [8]) | inhibition [9] | inhibition [11] | inhibition (HeLa [12]) | inhibition (Anamorsin (Homo sapiens) [13]) | inhibition (Anamorsin (Homo sapiens) [14]) | Activity (SiHa) | inhibition [16] | inhibition (HeLa [17]) | inhibition (Homo sapiens) | inhibition [18] | Activity (HeLa [19])
Toxic: Activity (HUVEC)
